# Results gathered from unrelated publications.
# Compare with care: the assays were run in different laboratories.
# Target: SRSF protein kinase 2 (SRPK2, Homo sapiens, UniProt P78362)
Compound,read-out,action,method,tested at,measurement,value
C#Cc1cccc(Nc2ncnc3cc(OCCOC)c(OCCOC)cc23)c1,cell-free assay,,,0.5 µM,remaining signal,101%
CCOc1cc(-c2nncn2C)ccc1Nc1ncc2cc(C)nc(NCC(C)(C)C)c2n1,enzyme activity,inhibitor,FRET,1 µM,inhibition,< 15%
Cn1c2c(c3ccc(Cl)c(Cl)c31)C(C#N)C(C)(C)NC2=O (centres unmarked),thermal stability,,DSF,10 µM,ΔTm,0.6 °C
O=C(Nc1cnn(-c2csc(C(=O)NC3COC3)c2)c1)Nc1c(F)cccc1Cl,enzyme activity,inhibitor,,5 µM,remaining activity,94%
Cc1cnc(NC2CCOCC2)nc1-n1cnc(C(=O)NC(CN)c2cc(F)cc(Cl)c2)c1 (centres unmarked),enzyme activity,inhibitor,radiometric,1 µM,remaining activity,101%
C[C@@H]1CCN(C(=O)CC#N)C[C@@H]1N(C)c1ncnc2[nH]ccc12,cell-free assay,inhibitor,,0.5 µM,remaining signal,90.7%
O=C(Nc1cnn(-c2csc(C(=O)NC3COC3)c2)c1)Nc1ccccc1Cl,enzyme activity,inhibitor,,5 µM,remaining activity,95.6%
Cn1c2c(c3ccccc31)C(C#N)C(C)(C)NC2=O (centres unmarked),thermal stability,,DSF,10 µM,ΔTm,0 °C
CC(C)(C)c1nc(-c2cccc(NS(=O)(=O)c3c(F)cccc3F)c2F)c(-c2ccnc(N)n2)s1,enzyme activity,inhibitor,radiometric,1 µM,remaining activity,111%
COc1cccc(CNC(=O)c2nc3scc(COCc4ccc(C(=O)O)cc4)c3c(=O)[nH]2)c1,cell-free assay,,competition with immobilised ligand,1 µM,remaining binding,100%
CNC(=O)c1cc(Oc2ccc(NC(=O)Nc3ccc(Cl)c(C(F)(F)F)c3)cc2)ccn1,enzyme activity,inhibitor,,0.3 µM,inhibition,2%
CN1CCC2(CC1)NC(=O)c1c(c3ccc(Cl)c(Cl)c3n1C)C2C#N (racemic),thermal stability,,DSF,10 µM,ΔTm,0.7 °C
COc1cc(Cl)c(C(=O)N[C@@H](CN[C@H]2CC[C@@H](N)CC2)Cc2ccc(C#N)cc2)cc1-c1ccc(CN[C@H](C)c2ccc(C)cc2)o1,enzyme activity,inhibitor,,1 µM,remaining activity,98%
Cc1ccc(C(=O)Nc2ccc(CN3CCN(C)CC3)c(C(F)(F)F)c2)cc1C#Cc1cnc2cccnn12,enzyme activity,inhibitor,,23.5 nM,remaining activity,94%
CO[C@@H](C)c1c(Nc2ccc([C@H](N(C)C(=O)C3CCS(=O)(=O)CC3)C(F)(F)F)cc2)cnc2cc(Cl)nn12,cell-free assay,,competition with immobilised ligand,1 µM,remaining binding,100%
CC/C(=N\NC(=O)NCc1cccc(O)c1)c1ccc(O)c(C)c1O,enzyme activity,inhibitor,,0.1 µM,inhibition,-2.2%
C[C@@H]1CN(c2cc(-c3n[nH]c4ccc(OC5(C)CC5)cc34)ncn2)C[C@H](C)O1,cell-free assay,,competition with immobilised ligand,0.1 µM,remaining binding,79%
CC(C1CC1)n1cnc2c(NCc3cccc(C(F)(F)F)c3)nc(NCCN(C)C)nc21 (centres unmarked),enzyme activity,inhibitor,,5 µM,inhibition,> 50%
Cc1ccc(Nc2nccc(N(C)c3ccc4c(C)n(C)nc4c3)n2)cc1S(N)(=O)=O,enzyme activity,inhibitor,,0.3 µM,inhibition,-9%
CC1(C)NC(=O)c2[nH]c3c(Cl)c(Cl)ccc3c2C1C#N (centres unmarked),thermal stability,,DSF,10 µM,ΔTm,0.4 °C
O=C(NS(=O)(=O)c1ccc(NCC2CCOCC2)c([N+](=O)[O-])c1)c1ccc(N2CCN(Cc3ccc(C(F)(F)F)cc3-c3ccc(Cl)cc3)CC2)cc1Oc1cnc2[nH]ccc2c1,cell-free assay,,competition with immobilised ligand,1 µM,remaining binding,100%
CCN(CC)CCNC(=O)c1c(C)[nH]c(/C=C2\C(=O)Nc3ccc(F)cc32)c1C,enzyme activity,inhibitor,,0.3 µM,inhibition,6%
Cn1c2c(c3ccc(Cl)c(Cl)c31)C(C#N)C1(CCCCC1)NC2=O (racemic),thermal stability,,DSF,10 µM,ΔTm,0.2 °C
COc1cc(-c2cc(-c3ccc(N4CCNCC4)cc3)cnc2C)cc(OC)c1OC,enzyme activity,inhibitor,,1 µM,inhibition,2%
CN(C)CC#Cc1ccc(OCCCc2sc(N3CCc4cccc(C(=O)Nc5nc6ccccc6s5)c4C3)nc2C(=O)O)c(F)c1,cell-free assay,,competition with immobilised ligand,1 µM,remaining binding,100%
Cc1ccc(NC(=O)c2ccc(C)c(C(F)(F)F)c2)cc1C#Cc1nn(C2CCC(O)CC2)c2ncnc(N)c12 (centres unmarked),cell-free assay,,,10 µM,remaining signal,107%
C[C@@H](c1cccc(C#N)c1)n1cc(Cl)cc(C(N)=O)c1=N,cell-free assay,,competition with immobilised ligand,1 µM,remaining binding,100%
Cn1c2c(c3ccc(Cl)c(Cl)c31)C(C#N)C1(CCNCC1)NC2=O (racemic),thermal stability,,DSF,10 µM,ΔTm,2.4 °C
CNC(=O)c1ccc(Nc2ncc(C(F)(F)F)c(NCc3nccnc3N(C)S(C)(=O)=O)n2)cc1,cell-free assay,,competition with immobilised ligand,0.1 µM,remaining binding,100%
COc1cc2ncnc(Nc3ccc(Oc4ccccc4)cc3C)c2cc1OC,enzyme activity,inhibitor,,1 µM,inhibition,0%
CCN1CCC2(CC1)NC(=O)c1c(c3ccc(Cl)c(Cl)c3n1C)C2C#N (racemic),thermal stability,,DSF,10 µM,ΔTm,0.5 °C
CN1CCN(c2cnc3c(C4CCN(C(=O)c5ccc(OC(F)(F)F)cc5N)CC4)ncnc3c2)CC1,cell-free assay,,competition with immobilised ligand,1 µM,remaining binding,78%
